Results pooled from the literature.
Compare with care: the assays were run in different laboratories.
Target: Serine/threonine-protein kinase ULK3 (ULK3, Homo sapiens, UniProt Q6PHR2)
Residues used in one study (Q6PHR2 1-472): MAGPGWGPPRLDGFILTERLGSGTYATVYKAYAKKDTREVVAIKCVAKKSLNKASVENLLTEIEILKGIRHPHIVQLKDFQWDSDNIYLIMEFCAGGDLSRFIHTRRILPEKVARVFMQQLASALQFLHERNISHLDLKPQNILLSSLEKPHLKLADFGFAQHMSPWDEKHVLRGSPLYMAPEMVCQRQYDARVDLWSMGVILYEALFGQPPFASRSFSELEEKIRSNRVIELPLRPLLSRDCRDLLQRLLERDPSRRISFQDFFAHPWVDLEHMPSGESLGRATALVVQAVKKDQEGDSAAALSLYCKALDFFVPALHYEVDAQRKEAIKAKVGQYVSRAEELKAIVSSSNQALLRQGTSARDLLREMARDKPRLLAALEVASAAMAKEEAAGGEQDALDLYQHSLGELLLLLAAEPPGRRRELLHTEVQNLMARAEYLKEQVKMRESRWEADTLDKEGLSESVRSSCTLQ

COc1cnc(Nc2cccc(S(N)(=O)=O)c2)nc1N1CCN(c2ccccc2)CC1 — remaining binding (binding; competition with immobilised ligand; 1 µM): 79%
O=C(O)[C@H]1[C@H](Cn2nnc3ccccc3c2=O)CC[C@@H]1C(=O)c1ccc(OCCC2CCOCC2)cc1 — remaining binding (cell-free assay; competition with immobilised ligand; 1 µM): 85%
COc1cnc(Nc2cccc(S(N)(=O)=O)c2)nc1N1CCN(c2ccccc2)C(=O)C1 — remaining binding (binding; competition with immobilised ligand; 1 µM): 45%
O=C(c1ccc(Nc2ncc(Cl)c(-c3cc4ccccc4s3)n2)cc1)N1CCC(N2CCCC2)CC1 — remaining binding (binding; competition with immobilised ligand; 1 µM): 0.2%
COc1ncc2cc3ccccc3nc2c1C#N — remaining binding (cell-free assay; competition with immobilised ligand; 5 µM): 91%
CN(C)c1ncnc(-c2ccc3nc(Nc4cc(CN5CCN(C(=O)CC(F)(F)F)CC5)ccn4)[nH]c3c2)c1Cl — remaining binding (cell-free assay; competition with immobilised ligand; 1 µM): 61%
N[C@H]1CCN(c2nccc(-c3cnn4ncccc34)n2)C1 — remaining binding (binding; 1 µM): 86%
O=C(Nc1ccc(Oc2ccc(F)cc2)cc1)N1CCc2ncccc2[C@H]1c1ccc(F)cc1 — remaining binding (cell-free assay; competition with immobilised ligand; 1 µM): 99%
CN(CCCC(F)(F)F)c1nccc(-c2cnn3ncccc23)n1 — remaining binding (binding; 1 µM): 94%
O=C(NCCCN1CCOCC1)c1ccc(Nc2ncc(Cl)c(-c3ccc(Cl)s3)n2)cc1 — remaining binding (binding; competition with immobilised ligand; 1 µM): 6.5%
CNC(=O)Nc1ccc2c(c1)[C@@]1(CC2)OC(=O)N(CC(=O)N(Cc2ccc(F)cc2)[C@@H](C)C(F)(F)F)C1=O — remaining binding (cell-free assay; competition with immobilised ligand; 1 µM): 55%
CN(C)c1nccc(-c2cnc3ncccn23)n1 — remaining binding (binding; 1 µM): 75%
O=C(NCC1CCOCC1)c1n[nH]cc1NC(=O)c1c(F)cccc1F — remaining binding (binding; competition with immobilised ligand; 1 µM): 85%
CCN1CCN(Cc2ccc(C(=O)Nc3ccc(C)c(Oc4ccc5c(c4)CC(=O)N5)c3)cc2C(F)(F)F)CC1 — remaining binding (binding; competition with immobilised ligand; 1 µM): 100%
C[C@@H]1CCN(c2nccc(-c3cnn4ncccc34)n2)C1 — remaining binding (binding; 1 µM): 80%
O=C(c1ccc(Nc2ncc(Cl)c(-c3ccc(Cl)s3)n2)cc1)N1CCC(N2CCCC2)CC1 — remaining binding (binding; competition with immobilised ligand; 1 µM): 0.1%
CN(C)c1ncc(F)c(-c2cnn3ncccc23)n1 — remaining binding (binding; 1 µM): 72%
Cn1cc(Cl)c2c(Oc3c(F)cc(Nc4cc(Cl)nc(N)n4)cc3F)ccnc21 — remaining binding (cell-free assay; competition with immobilised ligand; 0.1 µM): 85%
CN(C)c1nccc(-c2cnn3ncccc23)n1 — remaining binding (binding; 1 µM): 77%
CS(=O)(=O)N1CCCC(NC(=O)[C@H](CCC2CCCCC2)NC(=O)c2ccc(CNC(=O)c3cnc4ccccn34)cc2)C1 (some centres unmarked) — remaining binding (cell-free assay; competition with immobilised ligand; 0.1 µM): 100%
